The source made the active and inactive calls. No cut-off for these calls is given here.
How the values were obtained:
MDA-MB-231 [1] = experiment: Antiproliferative activity against human MDA-MB-231 cells assessed as decrease in cell proliferation at 0.1 uM incubated for 48 hrs in presence of cisplatin by MTT assay; assay type: functional, cell-based
In short: (§1)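 MDA-MB-231 cells seeded at 2 x 10^5 cells/well in medium with charcoal-treated FCS, then treated 24 h later with compound at 10^-7 M (ethanol vehicle) for 48 h, alone or together with cisplatin 25 μM. Read by MTT, DMSO solubilization, absorbance at 570 nm. Expressed as percent inhibition of proliferation relative to ethanol control normalized to 100%.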

[2] = Toxicity in Swiss CD-1 mouse assessed as body weight change at 0.3 microg/kg,ip using sesame oil as vehicle for 21 days on every other day; details: in vivo, 0.0003 mg/kg, 504 h, dose 0.3 µg/kg, time 21 day
In short: (§2)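 Groups of 5 male Swiss CD-1 mice given 0.3 μg/kg i.p. every other day for 21 days in sesame oil vehicle; sesame oil alone as control. Body weight recorded at day 21. Serum calcium measured at end of test by colorimetric calcium assay kit. Mean ± SD, n=5.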

MDA-MB-231 [3] = experiment: Antiproliferative activity against human MDA-MB-231 cells cultured as 3D spheroids assessed as decrease in cell growth by measuring the sphere diameter at 0.1 uM incubated for 6 days by Phase-contrast microscopy; assay type: functional, cell-based; details: time 6.0 day
In short: (§3)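 3D culture: single-cell suspension of MDA-MB-231 (5x10^3 cells/100 μL) grown 4 days on a cell-repellent surface. Then treated 6 days with compound at 10^-7 M, given every other day, with or without cisplatin 25 μM. Ethanol control. Sphere growth quantified as relative units; mean ± SD.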

MDA-MB-231 [4] = experiment: Antiproliferative activity against human MDA-MB-231 cells cultured as 3D spheroids assessed as decrease in cell growth by measuring the sphere diameter at 0.1 uM incubated for 6 days in presence of cisplatin by Phase-contrast microscopy; assay type: functional, cell-based; details: time 6.0 day; in short: as §3
MDA-MB-231 [5] = experiment: Antiproliferative activity against human MDA-MB-231 cells assessed as decrease in cell proliferation at 0.1 uM incubated for 48 hrs by MTT assay; assay type: functional, cell-based; in short: as §1
Mus musculus = experiment: Effect on hypercalcemic activity in Swiss CD-1 mouse assessed as increase in serum calcium level at 0.3 microg/kg,ip using sesame oil as vehicle for 21 days on every other day by QuantiChom calcium assay; assay type: functional; details: dose 0.3 µg/kg, time 21.0 day; in short: as §2
MCF7 = experiment: Upregulation of Cadherin-1 protein expression in human MCF7 cells at 0.1 uM incubated for 48 hrs by Western blot analysis; assay type: functional, cell-based
In short: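 MCF-7 cells in charcoal-stripped FCS medium treated with compound at 10^-7 M (ethanol vehicle) for 48 h. E-cadherin protein detected by Western blot with GAPDH as loading control; bands quantified by densitometry.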

HaCaT = experiment: Induction of human HaCaT cells differentiation assessed as increase in formation of compact epithelioid islands at 0.1 microM incubated for 48 hrs by phase-contrast microscopy; assay type: functional, cell-based
In short: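 HaCaT keratinocytes in charcoal-treated FCS medium treated 24 h after plating with compound at 10^-7 M in ethanol for 48 h. Ethanol-treated controls. Differentiation judged by phase-contrast microscopy, e.g. compact epithelioid island formation.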

Vitamin D3 receptor = target: T1, Vitamin D3 receptor (Homo sapiens, UniProt P11473); experiment: Binding affinity to full length human VDR by Competitive binding assay
T1 sequence (P11473 whole entry): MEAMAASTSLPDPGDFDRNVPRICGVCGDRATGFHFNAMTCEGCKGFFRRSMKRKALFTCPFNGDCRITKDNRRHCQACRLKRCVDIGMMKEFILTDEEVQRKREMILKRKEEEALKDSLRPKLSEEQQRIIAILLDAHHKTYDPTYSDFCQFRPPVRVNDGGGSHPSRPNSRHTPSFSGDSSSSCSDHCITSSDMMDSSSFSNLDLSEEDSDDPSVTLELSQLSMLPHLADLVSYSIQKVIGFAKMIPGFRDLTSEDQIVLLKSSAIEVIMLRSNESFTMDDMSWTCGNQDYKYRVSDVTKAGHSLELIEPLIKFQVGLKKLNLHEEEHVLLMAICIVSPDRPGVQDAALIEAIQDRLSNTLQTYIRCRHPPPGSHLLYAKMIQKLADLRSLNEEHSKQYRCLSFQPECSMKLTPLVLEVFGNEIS

Compound | IC50 (Vitamin D3 receptor) [nM] | Activity (MDA-MB-231 [1]) | Activity [2] | Activity (MDA-MB-231 [3]) | Activity (MDA-MB-231 [4]) | Activity (MDA-MB-231 [5]) | Activity (Mus musculus) | Activity (MCF7) | Activity (HaCaT)
C=C1/C(=C\C=C2/CCC[C@]3(C)[C@@H]([C@H](C)CCCC(C)(C)O)CC[C@@H]23)C[C@@H](O)C[C@@H]1O [CALCITRIOL] |  | Active | Toxic | inactive | Active | Active | Active | Active | Active
C=C1/C(=C\C=C(/C)c2cccc(CCC#CCC(O)(C(F)(F)F)C(F)(F)F)c2)C[C@@H](O)C[C@@H]1O | 45.7 | Active | Non-Toxic | inactive | Active | Active | inactive | Active | Active

More lines, in order of falling IC50 (Vitamin D3 receptor), values ahead:

IC50 (Vitamin D3 receptor) [nM] | Compound | Activity (MDA-MB-231 [1]) | Activity [2] | Activity (MDA-MB-231 [3]) | Activity (MDA-MB-231 [4]) | Activity (MDA-MB-231 [5]) | Activity (Mus musculus) | Activity (MCF7) | Activity (HaCaT)
7.47 | C=C1/C(=C\C=C(/CC)c2cccc(CCC#CCC(C)(C)O)c2)C[C@@H](O)C[C@@H]1O | Active | Non-Toxic | inactive | Active | Active | inactive | Active | Active
4.64 | C=C1/C(=C\C=C(/CC)c2cccc(CCC#CCC(O)(C(F)(F)F)C(F)(F)F)c2)C[C@@H](O)C[C@@H]1O | Active | Non-Toxic | inactive | Active | Active | inactive | Active | Active
2.91 | C=C1/C(=C\C=C(/CC)c2cccc(CCCCCC(O)(C(F)(F)F)C(F)(F)F)c2)C[C@@H](O)C[C@@H]1O | Active | Non-Toxic | inactive | Active | Active | inactive | Active | Active

From ChEMBL document CHEMBL5390262, “Further Studies on the Highly Active Des-C-Ring and Aromatic-D-Ring Analogues of 1α,25-Dihydroxyvitamin D3 (Calcitriol): Refinement of the Side Chain” (J Med Chem, 2023)
